Assays:
HFF = assay: Tested for cytotoxic activity against human foreskin fibroblasts (HFF) cells.; format: functional, cell-based
Procedure, shortened: (§1)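 Cytotoxicity was scored visually on uninfected HFF or BSC-1 cells within the plaque-reduction plates. Drug-induced cytopathology was graded 0 to 4+ at 35- and 60-fold magnification on the day of staining for plaque enumeration.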

Human betaherpesvirus 5 = assay: Tested for antiviral activity against human cytomegalovirus (HCMV) by means of plaque reduction assay.; format: functional, organism-based
Procedure, shortened: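 HFF monolayers (MEM(E), 10% FBS) were inoculated with about 50 PFU of a plaque-purified Towne strain HCMV isolate in 0.2 mL. Test compounds were included in the overlay medium and plaques counted. IC50 came from a linear regression of percent inhibition versus log concentration. Positive controls ran in all assays, with sets rejected if the control deviated >1.5 SD.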

[1] = (§2) Tested for cytotoxic activity against monkey kidney cells(BSC-1) cells.; format: functional, cell-based; conditions: Cercopithecidae; procedure, shortened: as §1
Human alphaherpesvirus 1 = assay: Tested for antiviral activity against herpes simplex virus-1(HSV-1) by means of plaque reduction assay.; format: functional, organism-based
Procedure, shortened: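 Monolayer BSC-1 cells (MEM with Earle's salts, 10% FBS) infected with about 100 PFU HSV-1 strain S-148 in 0.2 mL inoculum. Compounds were dissolved in the overlay medium and plaques counted. IC50 was taken from a linear regression of percent inhibition against log concentration. An acyclovir or ganciclovir positive control was run in every assay, and sets deviating >1.5 SD were rejected.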

[2] = Tested for cytotoxic activity against human neoplastic cell line(KB cells).; format: functional, cell-based
Procedure, shortened: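 KB cells were grown in MEM with Hank salts and 5% FBS. Inhibition of radioactive precursor incorporation into DNA, RNA and protein was measured. IC50s were obtained by regression of percent inhibition against log concentration, and the three values were averaged.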

BSC-1 = assay: as §2; format: functional, cell-based, Cercopithecidae; conditions: Chlorocebus aethiops; procedure, shortened: as §1

Q: Which results are given for `N#Cc1nn(COCCO)c2ncnc(N)c12`?
A: IC50 (HFF): > 100 µM; IC50 (Human betaherpesvirus 5): > 100 µM; IC50 [1]: > 100 µM; IC50 (Human alphaherpesvirus 1): > 100 µM

Q: For `NC(=S)c1nn(COCCO)c2ncnc(N)c12`, which IC50 (HFF) is on record?
A: 55 µM

Q: What about the IC50 (Human betaherpesvirus 5) of the same compound?
A: 2.5 µM

Q: And the IC50 [2]?
A: 24 µM

Q: And the IC50 [1]?
A: 100 µM

Q: And the IC50 (Human alphaherpesvirus 1)?
A: 9 µM

Q: Which IC50 (HFF) does the source give for `Nc1nc2c(ncn2COC(CO)CO)c(=O)[nH]1` [GANCICLOVIR] here?
A: > 100 µM

Q: And the IC50 [2]?
A: 1000 µM

Q: What about the IC50 [1] of the same compound?
A: > 100 µM

Q: For `N#Cc1nnc2nc[nH]c(N)c1-2`, which IC50 (BSC-1) is on record?
A: > 100 µM

Q: What about the IC50 (HFF) of the same compound?
A: > 100 µM

Q: What about the IC50 (Human betaherpesvirus 5) of the same compound?
A: 68 µM

Q: And the IC50 (Human alphaherpesvirus 1)?
A: 16 µM

Q: Which results are given for `Nc1nc2c(ncn2COCCO)c(=O)[nH]1` [ACYCLOVIR]?
A: IC50 (HFF): > 100 µM; IC50 [2]: > 100 µM; IC50 [1]: > 100 µM

Q: Which IC50 (HFF) does the source give for `CC(=O)OCCOCn1nc(C#N)c2c(N)ncnc21` here?
A: > 100 µM

Q: What about the IC50 (Human betaherpesvirus 5) of the same compound?
A: > 100 µM

Q: And the IC50 [2]?
A: 54 µM

Q: And the IC50 [1]?
A: > 100 µM

Q: What about the IC50 (Human alphaherpesvirus 1) of the same compound?
A: > 100 µM

Q: Which results are given for `NC(=O)c1nn(COCCO)c2ncnc(N)c12`?
A: IC50 (HFF): > 100 µM; IC50 (Human betaherpesvirus 5): > 100 µM; IC50 [2]: > 100 µM; IC50 [1]: > 100 µM; IC50 (Human alphaherpesvirus 1): > 100 µM

Q: With `COC(=N)c1nn(COCCO)c2ncnc(N)c12` as the compound, how does the IC50 (HFF) read?
A: > 100 µM

Q: What about the IC50 (Human betaherpesvirus 5) of the same compound?
A: > 100 µM

Q: And the IC50 [1]?
A: > 100 µM

Q: And the IC50 (Human alphaherpesvirus 1)?
A: > 100 µM

Source: ChEMBL document CHEMBL1124845, “Synthesis and antiviral activity of some 7-[(2-hydroxyethoxy)methyl]pyrazolo[3,4-d]pyrimidine analogues of sangivamycin and toyocamycin” (J Med Chem, 1990)
